Measurements reported in ChEMBL document CHEMBL3272244, “Synthesis and biological activity of two metabolites of 1-methyl-5-(1-methylethyl)-2-nitro-1 H-imidazole, an antiprotozoal agent” (J Med Chem, 1977).
Values after ≈ are worked out from the molar mass of the structure shown.

Experiments:
Trichomonas vaginalis [1] = assay: Ratio of compound ED50 to metronidazole ED50 for Trichomonas vaginalis infected in po dosed mouse; assay type: functional
[2] = Acute toxicity in ip dosed mouse; assay type: organism-based; details: in vivo
Method in brief: (§1)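 Mice dosed with the agent. LD50 values were computed by the Litchfield and Wilcoxon method.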

Trichomonas vaginalis [3] = assay: Antiprotozoal activity against Trichomonas vaginalis assessed as static effect; assay type: functional
[4] = Acute toxicity in po dosed mouse; assay type: organism-based; details: in vivo; method in brief: as §1
Staphylococcus aureus = assay: Antibacterial activity against Staphylococcus aureus Tour assessed as growth inhibition; assay type: functional
Escherichia coli = assay: Antibacterial activity against Escherichia coli SKF 12140 assessed as growth inhibition; assay type: functional
Trichomonas vaginalis [5] = assay: Antiprotozoal activity against Trichomonas vaginalis assessed as cidal effect; assay type: functional
Trichomonas vaginalis [6] = assay: Antiprotozoal activity against Trichomonas vaginalis infected in po dosed mouse; assay type: functional
Clostridium perfringens = assay: Antibacterial activity against Clostridium perfringens ISS 30453 assessed as growth inhibition; assay type: functional

SMILES | Ratio ED50 (Trichomonas vaginalis [1]) | LD50 [2] [mg/kg] | MIC (Trichomonas vaginalis [3]) [µg/mL] | LD50 [4] [mg/kg] | MIC (Staphylococcus aureus) [µg/mL] | MIC (Escherichia coli) [µg/mL] | MIC (Trichomonas vaginalis [5]) [µg/mL] | ED50 (Trichomonas vaginalis [6]) [mg/kg] | MIC (Clostridium perfringens) [µg/mL]
Cn1c(C(C)(C)O)cnc1[N+](=O)[O-] | 0.21 | 475 | 6.2 (≈ 33.5 µM) | 698 | 100 (≈ 540 µM) | 100 (≈ 540 µM) | 25 (≈ 135 µM) | 2.5 | 25 (≈ 135 µM)
Cn1c(C(C)(O)CO)cnc1[N+](=O)[O-] (stereo unspecified) | >8 | – | 10 (≈ 49.7 µM) | > 1000 | > 100 | > 100 | 20 (≈ 99.4 µM) | > 80 | 5 (≈ 24.9 µM)
Cc1ncc([N+](=O)[O-])n1CCO [METRONIDAZOLE] | 1 | – | 0.5 (≈ 2.92 µM) | – | > 300 | > 300 | 5 (≈ 29.2 µM) | 11.5 | 0.5 (≈ 2.92 µM)
COC(C)(C)c1cnc([N+](=O)[O-])n1C | 0.19 | 225 | 6.2 (≈ 31.1 µM) | – | 100 (≈ 502 µM) | > 100 | 50 (≈ 251 µM) | – | 100 (≈ 502 µM)
C=C(C)c1cnc([N+](=O)[O-])n1C | 3.25 | – | 2 (≈ 12 µM) | 350 | > 100 | > 100 | 10 (≈ 59.8 µM) | 32.5 | 3.1 (≈ 18.5 µM)
CC(C)c1cnc([N+](=O)[O-])n1C | 0.17 | – | 5 (≈ 29.6 µM) | – | > 300 | > 300 | 20 (≈ 118 µM) | 2.03 | 5 (≈ 29.6 µM)
